Experimental data reported in ChEMBL document CHEMBL3853331, “Preparation, Antiepileptic Activity, and Cardiovascular Safety of Dihydropyrazoles as Brain-Penetrant T-Type Calcium Channel Blockers” (J Med Chem, 2016).
Values after ≈ are worked out from the molar mass of the structure shown.

Columns and labels:
[1] = Aqueous solubility of the compound at pH 4 by UV-HPLC method; type: physicochemical
Procedure, shortened: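 Compound dispensed from a 10 mM DMSO stock and the solvent evaporated. Residue stirred 24 h at room temperature in buffer: citrate (55 mM) pH 4.0 or phosphate (67 mM) pH 7.0. Mixture filtered by centrifugation. Filtrate concentration measured by HPLC-UV against calibration solutions.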

MDR1 = assay: Efflux ratio of permeability in MDCK cells expressing MDR1 (unknown origin); type: ADME, cell-based, Canis lupus familiaris; conditions: dog
Procedure, shortened: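 MDR1-transfected MDCK cell monolayers. Compound tested at 1 µM. Apparent permeability measured in both directions, apical to basolateral and basolateral to apical. Efflux ratio taken from the two directional permeabilities.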

[2] = molecular target: T1, Voltage-dependent T-type calcium channel subunit alpha-1G (Homo sapiens, UniProt O43497); assay: Inhibition of T-type calcium channel Cav3.1 (unknown origin) expressed in HEK293 cells assessed as calcium influx by Fluo-4-AM dye-based FLIPR assay; type: cell-based
Procedure, shortened: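 HEK293 cells stably expressing the channel, seeded overnight and loaded 1 h at 37°C with 3 µM Fluo-4-AM. Compounds given as a 3-fold dilution series from 10 µM to 0.05 nM and incubated 3 min. For T-type channels, dilutions in TEAC buffer and stimulation with 10 mM final CaCl2. For Cav1.2, dilutions in assay buffer and stimulation with 20 mM final KCl. IC50 from area under the fluorescence trace against vehicle; mean of at least two experiments.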

[3] = molecular target: T1, Voltage-dependent T-type calcium channel subunit alpha-1G; assay: Inhibition of human T-type calcium channel Cav3.1 expressed in CHO cells assessed as inhibition of calcium tail current at -60 mV holding potential measured after 150 secs by QPatch assay; type: cell-based
Procedure, shortened: (§1)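 CHO cells stably expressing human Cav3.1, Cav3.2 or Cav3.3, automated QPatch recording. 3-ms depolarization to +20 mV from a holding potential of -90 or -60 mV. Ca2+ tail current measured at -60 mV. Cs-glutamate internal and TEA-Cl external solution with 5 mM Ca2+. Effect read 150 s after application.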

[4] = molecular target: T1, Voltage-dependent T-type calcium channel subunit alpha-1G; assay: Inhibition of human T-type calcium channel Cav3.1 expressed in CHO cells assessed as inhibition of calcium tail current at -90 mV holding potential measured after 150 secs by QPatch assay; type: cell-based; procedure, shortened: as §1
[5] = molecular target: T2, Voltage-dependent T-type calcium channel subunit alpha-1H (Homo sapiens, UniProt O95180); assay: Inhibition of human T-type calcium channel Cav3.2 expressed in CHO cells assessed as inhibition of calcium tail current at -60 mV holding potential measured after 150 secs by QPatch assay; type: cell-based; procedure, shortened: as §1
[6] = molecular target: T2, Voltage-dependent T-type calcium channel subunit alpha-1H; assay: Inhibition of human T-type calcium channel Cav3.2 expressed in CHO cells assessed as inhibition of calcium tail current at -90 mV holding potential measured after 150 secs by QPatch assay; type: cell-based; procedure, shortened: as §1
Rattus norvegicus [7] = species: Rattus norvegicus; assay: Inhibition of Wistar rat brain neuronal sodium channel assessed as peak inward current at 10 uM measured during last peak
Procedure, shortened: (§2)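 Cortical neurons from E18 Wistar rat embryos, cultured 9-15 days, recorded by manual patch clamp from a holding potential of -80 mV. K+ currents: one 50-ms step to 0 mV, fast as peak outward and slow as end-of-pulse current. Na+ currents: train of fifteen 10-ms steps to 0 mV, peak inward current read at the first and last pulses. Effects read at least 180 s after application.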

Rattus norvegicus [8] = species: Rattus norvegicus; assay: Inhibition of Wistar rat brain potassium channel at 10 uM assessed as reduction in fast potassium current at -80 mV holding potential measured after 180 secs; procedure, shortened: as §2
Rattus norvegicus [9] = species: Rattus norvegicus; assay: Inhibition of Wistar rat brain potassium channel at 10 uM assessed as reduction in slow potassium current at -80 mV holding potential measured after 180 secs; procedure, shortened: as §2
Cytochrome P450 3A4 = Cytochrome P450 3A4 (Homo sapiens, UniProt P08684); assay: Inhibition of CYP3A4 (unknown origin) using testosterone as substrate; type: ADME
Cytochrome P450 2C9 = Cytochrome P450 2C9 (Homo sapiens, UniProt P11712); assay: Inhibition of CYP2C9 (unknown origin); type: ADME
[10] = Metabolic stability in human microsomes measured per mg protein; type: ADME, Microsome
[11] = Metabolic stability in mouse microsomes measured per mg protein; type: ADME, Microsome
[12] = Fraction unbound in rat plasma; type: ADME, cell-free
[13] = Volume of distribution at steady state in Wistar rat plasma at 0.2 mg/kg, iv; type: ADME, organism-based; conditions: read-out: Vdss
[14] = Half life in Wistar rat plasma at 0.2 mg/kg, iv administered 2 hrs after aminobenzotriazol-treatment; type: ADME, organism-based
Procedure, shortened: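 Male Wistar rats dosed iv at 0.2 mg/kg or po at 2 mg/kg. In the inhibited arm, the broad CYP inhibitor aminobenzotriazol was given orally 2 h before dosing. Clearance, Vss and half-life derived from plasma concentrations after the iv dose; Cmax and Tmax from the po dose.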

[15] = Cmax in Beagle dog plasma at 10 mg/kg, po; type: ADME, organism-based, Canis lupus familiaris; parameters: dose 10 mg/kg, route oral
Procedure, shortened: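 Beagle dogs given a single oral dose of 10 mg/kg; plasma Cmax and Tmax determined.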

[16] = Tmax in Beagle dog plasma at 10 mg/kg, po; type: ADME, organism-based, Canis lupus familiaris
[17] = Oral bioavailability in Wistar rat plasma at 2 mg/kg administered 2 hrs after aminobenzotriazol-treatment; type: ADME, organism-based
Procedure, shortened: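 Rats dosed orally with the CYP inhibitor aminobenzotriazol 2 h before the iv dose of 0.2 mg/kg. Oral dose was 2 mg/kg.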

[18] = Plasma concentration in Wistar rat at 10 mg/kg, po measured after 1 hr; type: ADME, organism-based
[19] = Drug uptake in Wistar rat brain at 100 mg/kg, po measured after 1 hr; type: ADME, organism-based; conditions: read-out: Drug uptake
Procedure, shortened: (§3)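 Male Wistar rats given oral doses of 10, 30 or 100 mg/kg. Plasma, brain and CSF collected at 1 h, and at 3 h for the 10 mg/kg dose; compound concentrations measured in each.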

[20] = Drug uptake in Wistar rat brain at 10 mg/kg, po measured after 1 hr; type: ADME, organism-based; conditions: read-out: Drug uptake; procedure, shortened: as §3
[21] = Drug uptake in Wistar rat CSF at 10 mg/kg, po measured after 1 hr; type: ADME, organism-based, Cerebrospinal fluid; conditions: read-out: Drug uptake; procedure, shortened: as §3
Rattus norvegicus [22] = assay: Cardiovascular toxicity in spontaneously hypertensive rat assessed as induction of AV block type 2 at 100 mg/kg, po by telemetry method; type: organism-based; conditions: in vivo
Procedure, shortened: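 Conscious, freely moving male spontaneously hypertensive rats with telemetry recording MAP, HR and ECG. Single oral dose (5 ml/kg) given as a suspension in 0.5% w/v methylcellulose in water, in the morning during the sleep phase. Vehicle controls run in parallel, n = 8 per group.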

Rattus norvegicus [23] = assay: Anticonvulsant activity in WAG/Rij rat model of generalized nonconvulsive absence-like epilepsy assessed as decrease in number of spontaneous seizures at 100 mg/kg, po administered as single dose at beginning of nocturnal active phase measured over 12 hrs by radiotelometry relative to vehicle control
Rattus norvegicus [24] = assay: Anticonvulsant activity in WAG/Rij rat model of generalized nonconvulsive absence-like epilepsy assessed as decrease in duration of spontaneous seizures at 100 mg/kg, po administered as single dose at beginning of nocturnal active phase measured over 4 hrs by radiotelometry relative to vehicle control
Rattus norvegicus [25] = assay: Anticonvulsant activity in WAG/Rij rat model of generalized nonconvulsive absence-like epilepsy assessed as decrease in total duration of spontaneous seizures at 100 mg/kg, po administered as single dose at beginning of nocturnal active phase measured over 12 hrs by radiotelometry relative to vehicle control

T1 sequence (O43497 whole entry): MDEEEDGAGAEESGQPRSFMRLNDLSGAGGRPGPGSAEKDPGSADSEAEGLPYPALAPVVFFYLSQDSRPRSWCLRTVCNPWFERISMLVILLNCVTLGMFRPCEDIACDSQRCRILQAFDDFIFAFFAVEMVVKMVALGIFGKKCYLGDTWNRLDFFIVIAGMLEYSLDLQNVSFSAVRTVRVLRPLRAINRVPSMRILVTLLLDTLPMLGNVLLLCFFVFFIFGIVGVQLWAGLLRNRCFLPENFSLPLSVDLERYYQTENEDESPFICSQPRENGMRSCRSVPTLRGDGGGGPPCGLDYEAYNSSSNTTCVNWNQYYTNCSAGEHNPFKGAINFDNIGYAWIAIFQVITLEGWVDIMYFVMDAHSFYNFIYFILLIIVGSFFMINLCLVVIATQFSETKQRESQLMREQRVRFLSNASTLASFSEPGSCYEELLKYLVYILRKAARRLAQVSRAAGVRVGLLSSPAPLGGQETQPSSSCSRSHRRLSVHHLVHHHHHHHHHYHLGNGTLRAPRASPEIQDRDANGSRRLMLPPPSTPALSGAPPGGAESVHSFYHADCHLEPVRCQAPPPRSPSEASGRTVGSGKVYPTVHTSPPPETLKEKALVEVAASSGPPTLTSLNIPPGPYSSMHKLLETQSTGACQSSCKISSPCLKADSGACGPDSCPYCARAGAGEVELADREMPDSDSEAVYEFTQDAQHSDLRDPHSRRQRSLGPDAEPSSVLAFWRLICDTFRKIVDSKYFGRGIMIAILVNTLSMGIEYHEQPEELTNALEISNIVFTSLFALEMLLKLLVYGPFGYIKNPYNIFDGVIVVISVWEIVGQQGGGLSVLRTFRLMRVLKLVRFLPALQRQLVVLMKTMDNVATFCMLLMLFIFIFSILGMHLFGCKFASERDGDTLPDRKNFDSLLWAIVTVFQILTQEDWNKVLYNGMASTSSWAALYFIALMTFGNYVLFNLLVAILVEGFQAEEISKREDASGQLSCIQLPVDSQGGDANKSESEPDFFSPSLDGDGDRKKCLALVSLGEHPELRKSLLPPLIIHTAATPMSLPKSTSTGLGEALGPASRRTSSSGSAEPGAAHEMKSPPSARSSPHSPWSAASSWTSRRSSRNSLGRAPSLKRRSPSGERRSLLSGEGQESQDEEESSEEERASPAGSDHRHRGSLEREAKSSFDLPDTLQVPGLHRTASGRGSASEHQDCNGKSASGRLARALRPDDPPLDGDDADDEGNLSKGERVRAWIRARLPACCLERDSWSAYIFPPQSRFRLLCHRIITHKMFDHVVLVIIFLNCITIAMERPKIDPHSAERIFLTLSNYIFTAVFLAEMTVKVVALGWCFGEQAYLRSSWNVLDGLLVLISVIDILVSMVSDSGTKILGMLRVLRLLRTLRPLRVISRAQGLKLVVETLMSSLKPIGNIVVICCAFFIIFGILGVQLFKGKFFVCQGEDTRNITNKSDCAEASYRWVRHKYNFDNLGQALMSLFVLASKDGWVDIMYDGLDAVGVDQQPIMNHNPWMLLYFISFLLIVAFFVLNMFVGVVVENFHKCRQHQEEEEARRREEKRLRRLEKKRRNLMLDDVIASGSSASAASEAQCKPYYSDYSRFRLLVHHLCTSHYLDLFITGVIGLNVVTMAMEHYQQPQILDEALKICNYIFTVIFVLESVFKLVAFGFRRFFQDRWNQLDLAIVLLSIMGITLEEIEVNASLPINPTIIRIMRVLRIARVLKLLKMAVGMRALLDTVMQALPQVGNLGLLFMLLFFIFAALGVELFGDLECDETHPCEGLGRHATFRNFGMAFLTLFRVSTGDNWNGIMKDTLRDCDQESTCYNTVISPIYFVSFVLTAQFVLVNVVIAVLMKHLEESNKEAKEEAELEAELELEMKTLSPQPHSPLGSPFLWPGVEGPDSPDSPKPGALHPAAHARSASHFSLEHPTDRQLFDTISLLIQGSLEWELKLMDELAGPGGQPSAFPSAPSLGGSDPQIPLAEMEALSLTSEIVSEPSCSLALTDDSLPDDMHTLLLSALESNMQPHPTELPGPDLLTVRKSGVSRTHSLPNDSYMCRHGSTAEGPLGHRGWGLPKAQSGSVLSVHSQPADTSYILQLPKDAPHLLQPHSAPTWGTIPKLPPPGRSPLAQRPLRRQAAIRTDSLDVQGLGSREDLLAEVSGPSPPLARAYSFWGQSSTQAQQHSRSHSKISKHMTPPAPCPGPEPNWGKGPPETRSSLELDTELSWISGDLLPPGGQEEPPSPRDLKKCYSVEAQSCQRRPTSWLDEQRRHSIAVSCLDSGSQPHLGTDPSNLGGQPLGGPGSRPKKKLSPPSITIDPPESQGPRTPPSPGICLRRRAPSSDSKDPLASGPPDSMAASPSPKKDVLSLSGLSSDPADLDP
T2 sequence (O95180 whole entry): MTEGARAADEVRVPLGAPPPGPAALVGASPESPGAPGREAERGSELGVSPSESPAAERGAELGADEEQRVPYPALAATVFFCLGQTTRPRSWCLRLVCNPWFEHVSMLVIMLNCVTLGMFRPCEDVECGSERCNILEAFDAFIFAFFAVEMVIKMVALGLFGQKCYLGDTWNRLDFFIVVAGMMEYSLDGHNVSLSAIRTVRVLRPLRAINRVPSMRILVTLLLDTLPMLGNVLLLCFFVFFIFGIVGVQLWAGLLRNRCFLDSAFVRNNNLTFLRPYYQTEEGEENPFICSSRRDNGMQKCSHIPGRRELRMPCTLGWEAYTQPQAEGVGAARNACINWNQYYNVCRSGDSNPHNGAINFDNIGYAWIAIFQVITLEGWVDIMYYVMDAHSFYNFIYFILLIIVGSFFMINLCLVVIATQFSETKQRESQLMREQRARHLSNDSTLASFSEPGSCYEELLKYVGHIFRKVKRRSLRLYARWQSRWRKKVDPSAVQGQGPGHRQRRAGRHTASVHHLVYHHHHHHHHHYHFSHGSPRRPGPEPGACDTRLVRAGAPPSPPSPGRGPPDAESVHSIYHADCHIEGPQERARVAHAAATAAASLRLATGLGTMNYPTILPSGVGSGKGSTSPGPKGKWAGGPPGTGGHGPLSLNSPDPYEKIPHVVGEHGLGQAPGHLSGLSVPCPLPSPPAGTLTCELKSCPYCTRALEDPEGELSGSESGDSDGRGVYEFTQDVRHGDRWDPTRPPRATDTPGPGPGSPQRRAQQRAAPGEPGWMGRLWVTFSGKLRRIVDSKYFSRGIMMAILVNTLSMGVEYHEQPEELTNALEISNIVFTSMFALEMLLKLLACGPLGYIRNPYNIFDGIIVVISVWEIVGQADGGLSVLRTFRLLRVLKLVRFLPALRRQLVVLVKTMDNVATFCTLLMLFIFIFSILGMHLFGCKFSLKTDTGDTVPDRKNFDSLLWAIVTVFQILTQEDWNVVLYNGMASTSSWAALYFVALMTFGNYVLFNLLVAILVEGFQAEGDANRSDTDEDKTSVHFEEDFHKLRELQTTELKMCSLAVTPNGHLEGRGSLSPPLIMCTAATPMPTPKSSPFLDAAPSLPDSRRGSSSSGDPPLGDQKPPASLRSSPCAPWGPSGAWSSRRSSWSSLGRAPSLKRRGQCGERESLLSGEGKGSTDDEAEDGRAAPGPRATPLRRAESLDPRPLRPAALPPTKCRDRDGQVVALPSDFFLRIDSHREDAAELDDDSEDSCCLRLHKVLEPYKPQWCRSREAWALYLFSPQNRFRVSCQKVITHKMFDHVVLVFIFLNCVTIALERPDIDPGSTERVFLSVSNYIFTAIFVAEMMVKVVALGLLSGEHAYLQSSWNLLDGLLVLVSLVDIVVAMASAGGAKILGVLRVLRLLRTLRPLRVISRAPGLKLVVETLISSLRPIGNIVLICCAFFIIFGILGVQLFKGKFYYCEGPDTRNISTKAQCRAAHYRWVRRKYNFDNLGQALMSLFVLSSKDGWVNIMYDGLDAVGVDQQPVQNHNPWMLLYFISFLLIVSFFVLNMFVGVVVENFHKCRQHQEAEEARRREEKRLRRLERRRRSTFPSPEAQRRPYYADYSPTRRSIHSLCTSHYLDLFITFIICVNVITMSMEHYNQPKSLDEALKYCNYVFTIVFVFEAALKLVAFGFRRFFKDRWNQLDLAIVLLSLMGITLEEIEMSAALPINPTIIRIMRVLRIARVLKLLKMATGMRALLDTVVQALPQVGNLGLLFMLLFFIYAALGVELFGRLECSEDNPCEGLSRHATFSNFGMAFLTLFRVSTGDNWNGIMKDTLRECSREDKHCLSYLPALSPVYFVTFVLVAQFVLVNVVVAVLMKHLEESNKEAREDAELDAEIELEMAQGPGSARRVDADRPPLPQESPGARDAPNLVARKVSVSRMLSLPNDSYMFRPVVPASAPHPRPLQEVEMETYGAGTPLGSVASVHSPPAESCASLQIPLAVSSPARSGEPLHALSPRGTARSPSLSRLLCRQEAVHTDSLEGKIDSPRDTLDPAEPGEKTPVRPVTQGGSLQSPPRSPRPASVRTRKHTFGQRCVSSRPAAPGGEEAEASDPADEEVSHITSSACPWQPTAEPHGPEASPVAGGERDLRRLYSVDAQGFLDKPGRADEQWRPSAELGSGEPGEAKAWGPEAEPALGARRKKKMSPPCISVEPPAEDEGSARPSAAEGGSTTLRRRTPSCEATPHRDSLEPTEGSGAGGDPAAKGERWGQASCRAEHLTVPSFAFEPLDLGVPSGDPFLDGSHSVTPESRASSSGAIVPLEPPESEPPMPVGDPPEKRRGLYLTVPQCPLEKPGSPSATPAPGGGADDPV

O=C(Nc1ccc(F)cc1)N1N=C(c2ccncc2)CC1c1ccc(F)cc1 (stereo not drawn)
solubility [1]: 0.033 mg/mL (≈ 87.2 µM) | efflux ratio (MDR1): 1 | IC50 [2]: 0.029 µM | IC50 [3]: 0.45 µM | IC50 [4]: 1.8 µM | IC50 [5]: 0.22 µM | IC50 [6]: 1.7 µM | inhibition (Rattus norvegicus [7]): 26% | inhibition (Rattus norvegicus [8]): 18% | inhibition (Rattus norvegicus [9]): 3% | IC50 (Cytochrome P450 3A4): 1.8 µM | IC50 (Cytochrome P450 2C9): 1.8 µM | microsomal CLint [10]: 21 µL/min/mg | microsomal CLint [11]: 37 µL/min/mg | fraction unbound [12]: 0.03 | Vd [13]: 23 L/kg | half-life [14]: 120 h | Cmax [15]: 0.16 µM | Tmax [16]: 0.75 h | bioavailability [17]: 100% | concentration at 1 h [18]: 0.27 µM | concentration at 1 h [19]: 4.27 µM | concentration at 1 h [20]: 0.8 µM | concentration at 1 h [21]: 0.019 µM | Activity (Rattus norvegicus [22]): Toxic | inhibition in vivo at 100 mg/kg (Rattus norvegicus [23]): 63.5% | inhibition in vivo at 100 mg/kg (Rattus norvegicus [24]): > 99% | inhibition in vivo at 100 mg/kg (Rattus norvegicus [25]): 62.2%
